The text below walks through data of ChEMBL document CHEMBL3244340, “Antineoplastic agents. 1. Synthesis and antineoplastic activities of chloroethyl- and methylnitrosourea analogues of thymidine” (J Med Chem, 1978).

One series concerns L1210. The series is described as follows: Cytotoxicity against mouse L1210 cells after 72 hrs by coulter counter analysis. The format is functional. As to conditions: L1210, 72 h, read-out: ED50 (the source's name). The method in brief:
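Murine L1210 leukemia cells grown in suspension in Fischer's medium with 10% horse serum, 37 °C. Cells exposed to nitrosoureas for 72 h, then counted by Coulter counter, two independent samples in duplicate per concentration. ED50 (concentration inhibiting growth by 50%) estimated from dose-response curves pooled from at least three separate experiments.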

The nature of series [1]: Alkylating activity of the compound relative to 1,3-bis-(2-chloroethyl)-1-nitrosourea. The format is physicochemical.
Series [2] in a line: Carbamoylating activity of the compound at 5 umol by liquid scintillation spectrometry in presence of [14C]-lysine relative to 1,3-bis-(2-chloroethyl)-1-nitrosourea. The format is physicochemical.

For the compound `Cc1cn([C@H]2C[C@H](O)[C@@H](CNC(=O)N(CCCl)N=O)O2)c(=O)[nH]c1=O`, the EC50 in the series on L1210 worked out at 6.6 µM. Moreover, the “fold change (FC)” value in series [1] is 0.47; in series [2], 1.6.

Consider `Cc1cn([C@H]2C[C@H](O)[C@@H](CN(N=O)C(=O)NCCCl)O2)c(=O)[nH]c1=O`, for which the EC50 in the series with L1210 is 4.2 µM. Further, the “fold change (FC)” value in series [1] was 0.06; in series [2], 1.6.

Take `Cc1cn([C@H]2C[C@H](O)[C@@H](CNC(=O)N(C)N=O)O2)c(=O)[nH]c1=O`: the EC50 in the series with L1210 came to 95 µM. Besides, the “fold change (FC)” value came to 0.05 in series [1] and 1 in series [2].

As for `Cc1cn([C@H]2C[C@H](NC(=O)N(CCCl)N=O)[C@@H](CO)O2)c(=O)[nH]c1=O`, in the series on L1210, the EC50 came to 1.5 µM. In addition, the “fold change (FC)” value amounted to 2.1 in series [1] and 0.9 in series [2].

`Cc1cn([C@H]2C[C@H](NC(=O)N(C)N=O)[C@@H](CO)O2)c(=O)[nH]c1=O`: the EC50 with L1210 was found to be 1 µM. The entries for the “fold change (FC)” value in series [1] and in series [2] were 0.05 and 0.9, respectively.

As to `O=NN(CCCl)C(=O)NCCCl` [CARMUSTINE], the EC50 in the series with L1210 is 4 µM.
